14 compounds from PubChem BioAssay can be followed below.

Assay [1] can be described thus: hit retest on RPL19A-GFP reporter strain – cell-based, S. cerevisiae, flow cytometry, cherry picks, mother/daughter gates, confirmation (AID 2270;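 active means GFP response below 50% of the DMSO control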). As to conditions: 3 h, at 10 µM, stronger effect = lower value, 100 = same GFP as DMSO wells. On the technique in general: A flow cytometer gives signals particle by particle.
Assay [2] can be described thus: yeast TOR pathway reporter LAP4-GFP change – cell-based, cherry picks, flow cytometry, mother/daughter gates, confirmation (AID 2271;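 active means GFP response above 150% of the DMSO control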;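 further: ratio of sample to DMSO plate mean so 100% equals DMSO level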). The settings on record: S. cerevisiae LAP4-GFP strain, 3 h, at 10 µM, stronger effect = higher value, 100 means same as DMSO control. A digest of the protocol:
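Measured by: GFP by flow cytometry. Test system: GFP-fusion yeast strain. Input: yeast cells seeded at OD600 of 0.2. Timing: 30 °C, 3 h compound incubation, rotating. Buffer or medium: synthetic complete medium for yeast. Benchmarks: DMSO-only negative wells, rapamycin 400 ng/mL positive wells. Compound: 10 µM single dose.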

Assay [3] in a line: TOR pathway reporter MEP2-GFP, retest of hits – S. cerevisiae, flow cytometry GFP, cherry picks, confirmation (AID 2272;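 active means GFP response above 150% of the DMSO control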;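 further: ratio of well signal to plate DMSO mean so 100% equals DMSO level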). The settings on record: S. cerevisiae MEP2-GFP strain, 3 h, at 10 µM, stronger effect = higher value.
A short description of assay [4]: yeast AGP1-GFP fluorescence change, single-dose – cell-based, flow cytometry, S. cerevisiae, cherry picks, confirmation (AID 2273).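 Further: median GFP channel fluorescence over the whole cell population gate.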 As to conditions: S. cerevisiae AGP1-GFP strain, 3 h, at 10 µM.
Assay [5] is described as follows: TOR pathway CIT2 reporter hit retest – S. cerevisiae, GFP fusion, cherry picks, mother/daughter gates, confirmation (AID 2274). As to conditions: S. cerevisiae CIT2-GFP strain, flow cytometry, 3 h, at 10 µM, stronger effect = higher value.
The mark [6] stands for this setting: measured here: daughter cell gate.
[7] abbreviates: measured here: mother cell gate.
[8] abbreviates: measured here: daughter cell gate response.
Where [9] appears, read: measured here: mother cell gate response.

The source made the active and inactive calls.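 How the source made its calls, unless noted: active means GFP response above 150% of the DMSO level; inconclusive means fewer than 70 events counted for a yeast strain; inactive means the rest.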

As for `O=C(COC(=O)/C=C/c1cccs1)Nc1nc(-c2cccc(Br)c2)cs1`, the GFP response vs DMSO in assay [1] is 102% (inactive); in assay [1] (setting [6]) it was 103%; in assay [1] (setting [7]), 102%; in assay [3] it was 100% (inactive). For the same compound, the figures for the GFP response relative to DMSO in assay [2], in assay [2] (setting [8]) and in assay [2] (setting [9]) were 89% (inactive), 94.1% and 89%, respectively. The GFP response, % of DMSO in assay [4] is 96.7% (inactive); in assay [5] it was 110% (inactive); in assay [5] (setting [6]), 108%; in assay [5] (setting [7]), 112%.

As to `C/C(=N\NC(=O)Cc1ccc([N+](=O)[O-])cc1)c1cccnc1`, the GFP response vs DMSO in assay [1] was 97.8% (inactive); in assay [1] (setting [6]) it was 99.3%; in assay [1] (setting [7]), 97.7%; in assay [3] it was 96.8% (inactive). For the same compound, the GFP response relative to DMSO in assay [2] is 98.2% (inactive); in assay [2] (setting [8]), 97.5%; in assay [2] (setting [9]), 97.3%. Besides, the GFP response, % of DMSO in assay [4] was 98.4% (inactive); in assay [5] it was 102% (inactive); in assay [5] (setting [6]) it was 103%; in assay [5] (setting [7]), 102%.

As for `CCOc1cc(N2CCOCC2)c(OCC)cc1NC(=O)C(NC(=O)c1ccco1)C(C)C` (centres undefined), the GFP response vs DMSO in assay [1] is 102% (inactive); in assay [1] (setting [6]) it was 101%; in assay [1] (setting [7]) it was 102%; in assay [3] it was 107% (inactive). Besides, the GFP response relative to DMSO in assay [2] is 91.4% (inactive); in assay [2] (setting [8]), 95.6%; in assay [2] (setting [9]), 93.1%. Further, the GFP response, % of DMSO is 99.6% (inactive) in assay [4], 108% (inactive) in assay [5], 108% in assay [5] (setting [6]) and 108% in assay [5] (setting [7]).

`COc1ccc(CC2=CC(=O)c3ccccc3C2=O)cc1`: the GFP response vs DMSO was 99.7% (inactive) in assay [1], 99.3% in assay [1] (setting [6]), 99.3% in assay [1] (setting [7]) and 104% (inactive) in assay [3]. The results for the GFP response relative to DMSO in assay [2], in assay [2] (setting [8]) and in assay [2] (setting [9]) were 101% (inactive), 99.3% and 102%, respectively. The GFP response, % of DMSO in assay [4] is 94.5% (inactive); in assay [5], 96.4% (inactive); in assay [5] (setting [6]) it was 96.4%; in assay [5] (setting [7]), 94.5%.

As for `COc1cccc(C(=O)C(C#N)=C(SC)SC)c1`, the GFP response vs DMSO in assay [1] is 108% (inactive); in assay [1] (setting [6]), 102%; in assay [1] (setting [7]), 106%; in assay [3], 97.8% (inactive). The GFP response relative to DMSO in assay [2] was 123% (inactive); in assay [2] (setting [8]) it was 108%; in assay [2] (setting [9]), 126%. Besides, the GFP response, % of DMSO in assay [4] is 95.7% (inactive); in assay [5], 80.8% (inactive); in assay [5] (setting [6]), 80.1%; in assay [5] (setting [7]) it was 79.4%.

In the case of `CC(=O)c1ccccc1NCC(=O)Nc1ccc(C)cc1`, the GFP response vs DMSO in assay [1] is 96.3% (inactive); in assay [1] (setting [6]), 95%; in assay [1] (setting [7]) it was 96%; in assay [3], 103% (inactive). The GFP response relative to DMSO in assay [2] was 99.8% (inactive); in assay [2] (setting [8]), 98.2%; in assay [2] (setting [9]), 101%. Moreover, the GFP response, % of DMSO is 100% (inactive) in assay [4], 93.4% (inactive) in assay [5], 95.2% in assay [5] (setting [6]) and 92.8% in assay [5] (setting [7]).

As to `CCn1c(=O)c(C(=O)NCCc2ccccc2)c(O)c2ccccc21`, the GFP response vs DMSO in assay [1] was 98.5% (inactive); in assay [1] (setting [6]), 99.8%; in assay [1] (setting [7]) it was 98.8%; in assay [3], 103% (inactive). Further, the GFP response relative to DMSO in assay [2] was 95.3% (inactive); in assay [2] (setting [8]), 96%; in assay [2] (setting [9]), 97.4%. Also, the GFP response, % of DMSO in assay [4] was 108% (inactive); in assay [5], 98.6% (inactive); in assay [5] (setting [6]), 99.3%; in assay [5] (setting [7]), 98.2%.

Turning to `CCn1c(=O)c(C(C)=O)c(O)c2ccccc21`, the GFP response vs DMSO was 104% (inactive) in assay [1], 101% in assay [1] (setting [6]), 104% in assay [1] (setting [7]) and 96.8% (inactive) in assay [3]. The values for the GFP response relative to DMSO in assay [2], in assay [2] (setting [8]) and in assay [2] (setting [9]) were 89.3% (inactive), 87.7% and 91%, respectively. Moreover, the GFP response, % of DMSO is 102% (inactive) in assay [4], 97.3% (inactive) in assay [5], 99.2% in assay [5] (setting [6]) and 91.9% in assay [5] (setting [7]).

With `Cc1ccccc1CN1CCSc2sccc2C1=O`, the GFP response vs DMSO is 95.9% (inactive) in assay [1], 94.2% in assay [1] (setting [6]), 97.3% in assay [1] (setting [7]) and 95.7% (inactive) in assay [3]. For the same compound, the GFP response relative to DMSO was 106% (inactive) in assay [2], 105% in assay [2] (setting [8]) and 113% in assay [2] (setting [9]). In addition, the GFP response, % of DMSO in assay [4] is 97.2% (inactive); in assay [5], 97.8% (inactive); in assay [5] (setting [6]), 94.8%; in assay [5] (setting [7]), 98.7%.

For the compound `O=C(O)CSC1CC(=O)N(c2cccc(Cl)c2)C1=O` (centres undefined), the GFP response vs DMSO was 96.7% (inactive) in assay [1], 97.3% in assay [1] (setting [6]), 94.6% in assay [1] (setting [7]) and 110% (inactive) in assay [3]. Besides, the GFP response relative to DMSO in assay [2] was 104% (inactive); in assay [2] (setting [8]) it was 101%; in assay [2] (setting [9]), 104%. Moreover, the GFP response, % of DMSO in assay [4] was 101% (inactive); in assay [5], 104% (inactive); in assay [5] (setting [6]), 105%; in assay [5] (setting [7]) it was 104%.

On to `CCOc1cc(/C=C2\C(=N)N3N=C(S(=O)(=O)CC)SC3=NC2=O)ccc1OC(=O)c1ccco1`, for which the GFP response vs DMSO is 104% (inactive) in assay [1], 104% in assay [1] (setting [6]), 105% in assay [1] (setting [7]) and 104% (inactive) in assay [3]. In addition, the GFP response relative to DMSO is 89% (inactive) in assay [2], 92.5% in assay [2] (setting [8]) and 90.1% in assay [2] (setting [9]). The GFP response, % of DMSO in assay [4] was 100% (inactive); in assay [5], 115% (inactive); in assay [5] (setting [6]) it was 113%; in assay [5] (setting [7]), 113%.

For `Cc1c(Br)cc(C(=O)O)c(C)c1C`, the GFP response vs DMSO was 94.4% (inactive) in assay [1], 94.7% in assay [1] (setting [6]), 88% in assay [1] (setting [7]) and 94.7% (inactive) in assay [3]. In addition, the GFP response relative to DMSO in assay [2] is 101% (inactive); in assay [2] (setting [8]), 101%; in assay [2] (setting [9]), 102%. Moreover, the GFP response, % of DMSO in assay [4] is 97.1% (inactive); in assay [5] it was 97.3% (inactive); in assay [5] (setting [6]), 95.6%; in assay [5] (setting [7]), 99.3%.

As for `O=C(NCCO)c1c(O)c2cccc3c2n(c1=O)CC3`, the GFP response vs DMSO is 99.3% (inactive) in assay [1], 99.2% in assay [1] (setting [6]), 99.4% in assay [1] (setting [7]) and 97.8% (inactive) in assay [3]. The GFP response relative to DMSO is 92.6% (inactive) in assay [2], 94.1% in assay [2] (setting [8]) and 94.2% in assay [2] (setting [9]). In addition, the GFP response, % of DMSO in assay [4] is 101% (inactive); in assay [5], 97.8% (inactive); in assay [5] (setting [6]) it was 96.5%; in assay [5] (setting [7]) it was 96.6%.

With `O=C(COC(=O)C1CCN(c2ccc(C(F)(F)F)cn2)CC1)Nc1cccc(F)c1`, the GFP response vs DMSO in assay [1] is 95% (inactive); in assay [1] (setting [6]) it was 94.6%; in assay [1] (setting [7]), 96.1%; in assay [3], 96.2% (inactive). Moreover, the GFP response relative to DMSO in assay [2] is 102% (inactive); in assay [2] (setting [8]), 102%; in assay [2] (setting [9]) it was 100%. Further, the GFP response, % of DMSO in assay [4] was 97.2% (inactive); in assay [5], 104% (inactive); in assay [5] (setting [6]), 108%; in assay [5] (setting [7]), 102%.
